According to ChEMBL document CHEMBL3098130, “Discovery of Novel Putative Inhibitors of UDP-GlcNAc 2-Epimerase as Potent Antibacterial Agents” (ACS Med Chem Lett, 2013):
Values after ≈ are worked out from the molar mass of the structure shown.

How the values were obtained:
Type in all cases: functional
Staphylococcus aureus [1] = experiment: Antibacterial activity against methicillin-resistant Staphylococcus aureus assessed as growth inhibition at 3 uM measured every 2 mins for 16 to 20 hrs by spectramax 96-well plate reader analysis; conditions: read-out: GI
Staphylococcus aureus [2] = experiment: Antibacterial activity against methicillin-resistant Staphylococcus aureus assessed as growth inhibition at 10 uM measured every 2 mins for 16 to 20 hrs by spectramax 96-well plate reader analysis; conditions: read-out: GI
Staphylococcus aureus [3] = experiment: Antibacterial activity against methicillin-resistant Staphylococcus aureus assessed as growth inhibition at 30 uM measured every 2 mins for 16 to 20 hrs by spectramax 96-well plate reader analysis; conditions: read-out: GI
Bacillus anthracis [4] = experiment: Antibacterial activity against Bacillus anthracis Sterne assessed as growth inhibition at 3 uM measured every 2 mins for 16 to 20 hrs by spectramax 96-well plate reader analysis; conditions: read-out: GI
Bacillus anthracis [5] = experiment: Antibacterial activity against Bacillus anthracis Sterne assessed as growth inhibition at 10 uM measured every 2 mins for 16 to 20 hrs by spectramax 96-well plate reader analysis; conditions: read-out: GI
Bacillus anthracis [6] = experiment: Antibacterial activity against Bacillus anthracis Sterne assessed as growth inhibition at 30 uM measured every 2 mins for 16 to 20 hrs by spectramax 96-well plate reader analysis; conditions: read-out: GI
Bacillus subtilis = experiment: Antibacterial activity against Bacillus subtilis 19659 assessed as growth inhibition measured for 3 days by broth microdilution method
Outline: (§1)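 MIC by broth microdilution against a panel of Gram-positive and Gram-negative strains (ATCC-type numbers where given). Run in triplicate on three different days.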

Staphylococcus aureus [7] = experiment: Antibacterial activity against Staphylococcus aureus 13709 assessed as growth inhibition measured for 3 days by broth microdilution method; outline: as §1
[8] = Bacillus subtilis, 19659, 72 h, read-out: MIC
[9] = Staphylococcus aureus, 13709, 72 h, read-out: MIC

Row | SMILES | inhibition of growth at 3 µM (Staphylococcus aureus [1]) [%] | inhibition of growth at 10 µM (Staphylococcus aureus [2]) [%] | inhibition of growth at 30 µM (Staphylococcus aureus [3]) [%] | inhibition of growth at 3 µM (Bacillus anthracis [4]) [%] | inhibition of growth at 10 µM (Bacillus anthracis [5]) [%] | inhibition of growth at 30 µM (Bacillus anthracis [6]) [%] | MIC (Bacillus subtilis; [8]) [µM] | MIC (Staphylococcus aureus [7]; [9]) [µM] | MIC (Bacillus subtilis) [µM] | MIC (Staphylococcus aureus [7]) [µM]
1 | O=C(O)C(Cc1ccccc1)N1C(=O)/C(=C\c2ccc(-c3cccc(Cl)c3)o2)NC1=S (stereo not given) | 0 | 0 | 10 | 10 | 0 | 90 | – | – | – | –
2 | O=C(O)C(Cc1ccccc1)N1C(=O)/C(=C\c2ccc(-c3ccc(Br)cc3)o2)NC1=S (stereo not given) | 10 | 90 | 90 | 70 | 100 | 100 | – | – | – | –
3 | O=C(O)C(Cc1ccccc1)N1C(=O)/C(=C\c2ccc(-c3ccc(I)cc3)o2)NC1=S (stereo not given) | 0 | 90 | 90 | 50 | 100 | 100 | – | – | – | –
4 | O=C(O)C(Cc1ccccc1)N1C(=O)/C(=C\c2ccc(-c3ccc(OC(F)(F)F)cc3)o2)NC1=S (stereo not given) | 0 | 10 | 100 | 10 | 100 | 100 | – | – | – | –
5 | O=C(O)C(Cc1ccccc1)N1C(=O)/C(=C\c2ccc(-c3ccc(Cl)c(Cl)c3)s2)NC1=S (stereo not given) | 10 | 10 | 40 | 0 | 110 | 90 | – | – | – | –
6 | O=C(O)C(Cc1ccccc1)N1C(=O)/C(=C\c2ccc(-c3ccc(Cl)c(Cl)c3)o2)NC1=S (stereo not given) | 20 | 90 | 100 | 110 | 110 | 110 | – | – | – | –
7 | O=C(O)C(Cc1ccccc1)N1C(=O)/C(=C\c2ccc(-c3ccc(Br)c(Cl)c3)s2)NC1=S (stereo not given) | – | 10 | 0 | 20 | 10 | 90 | – | – | – | –
8 | O=C(O)C(Cc1ccccc1)N1C(=O)/C(=C\c2ccc(-c3ccc(Br)c(Cl)c3)o2)NC1=S (stereo not given) | 20 | 100 | 100 | 100 | 100 | 100 | – | – | – | –
9 | O=C(O)C(Cc1ccccc1)N1C(=O)/C(=C\c2ccc(-c3cc(Cl)cc(Cl)c3)o2)NC1=S (stereo not given) | 0 | 10 | 90 | 0 | 0 | 100 | – | – | – | –
10 | COc1ccc(-c2ccc(/C=C3/NC(=S)N(C(Cc4ccccc4)C(=O)O)C3=O)o2)cc1Cl (stereo not given) | 10 | 10 | 80 | 0 | 30 | 100 | – | – | – | –
11 | COc1ccc(-c2ccc(/C=C3/NC(=S)N(C(Cc4ccccc4)C(=O)O)C3=O)s2)cc1 (stereo not given) | 0 | 10 | 20 | 0 | 0 | 100 | – | – | – | –
12 | O=C(O)C(Cc1ccccc1)N1C(=O)/C(=C\c2ccc(-c3ccc(F)cc3)s2)NC1=S (stereo not given) | 20 | 20 | 50 | 0 | 10 | 100 | – | – | – | –
13 | O=C(O)C(Cc1ccccc1)N1C(=O)/C(=C\c2ccc(-c3ccc(Cl)cc3)s2)NC1=S (stereo not given) | 0 | 0 | 90 | 0 | 100 | 100 | – | – | – | –
14 | O=C(O)C(Cc1ccccc1)N1C(=O)/C(=C\c2ccc(-c3ccc(Br)cc3)s2)NC1=S (stereo not given) | 20 | 90 | 90 | 80 | 100 | 100 | – | – | – | –
15 | O=C1NC(=S)NC(=O)C1=Cc1ccc(-c2ccc(Br)c(Cl)c2)o1 | – | – | – | – | – | 96.6 | – | – | – | –
16 | O=C1Nc2ccccc2/C1=C1/SC(=S)N(C(Cc2ccccc2)C(=O)O)C1=O (stereo not given) | – | – | – | – | – | 99.7 | – | – | – | –
17 | O=C(O)[C@@H](Cc1ccccc1)N1C(=O)/C(=C/c2ccc(-c3ccc(Cl)c(Cl)c3)o2)NC1=S | – | – | – | – | – | – | 6.8 (≈ 3.31 µg/mL) | 6.8 (≈ 3.31 µg/mL) | – | –
18 | O=C(O)[C@H](Cc1ccccc1)N1C(=O)/C(=C/c2ccc(-c3ccc(Cl)c(Cl)c3)o2)NC1=S | – | – | – | – | – | – | 6.8 (≈ 3.31 µg/mL) | 6.8 (≈ 3.31 µg/mL) | – | –
19 | CCC(C(=O)O)N1C(=O)/C(=C\c2ccc(-c3ccc(Cl)c(Cl)c3)o2)NC1=S (stereo not given) | 0 | 0 | 90 | 0 | 100 | 90 | – | – | – | –
20 | NC(=O)C(Cc1ccccc1)N1C(=O)/C(=C\c2ccc(-c3ccc(Cl)c(Cl)c3)o2)NC1=S (stereo not given) | 0 | 30 | 60 | 20 | 90 | 90 | – | – | – | –
21 | CCOC(=O)C(Cc1ccccc1)N1C(=O)/C(=C\c2ccc(-c3ccc(Cl)c(Cl)c3)o2)NC1=S (stereo not given) | – | 0 | 0 | – | 50 | 0 | – | – | – | –
22 | N#CNC(=O)C(Cc1ccccc1)N1C(=O)/C(=C\c2ccc(-c3ccc(Cl)c(Cl)c3)o2)NC1=S (stereo not given) | 0 | 0 | 100 | 0 | 100 | 100 | – | – | – | –
23 | CS(=O)(=O)NC(=O)C(Cc1ccccc1)N1C(=O)/C(=C\c2ccc(-c3ccc(Cl)c(Cl)c3)o2)NC1=S (stereo not given) | 0 | 30 | 60 | 40 | 100 | 90 | – | – | – | –
24 | O=C(NS(=O)(=O)C(F)(F)F)C(Cc1ccccc1)N1C(=O)/C(=C\c2ccc(-c3ccc(Cl)c(Cl)c3)o2)NC1=S (stereo not given) | 0 | 80 | 90 | 70 | 100 | 100 | – | – | – | –
25 | CCC(C(=O)NS(C)(=O)=O)N1C(=O)/C(=C\c2ccc(-c3ccc(Cl)c(Cl)c3)o2)NC1=S (stereo not given) | 0 | 0 | 0 | 10 | 0 | 20 | – | – | – | –
26 | O=C(O)[C@@H](Cc1ccccc1)N1C(=O)/C(=C\c2ccc(-c3ccc(Cl)c(Cl)c3)o2)NC1=S | – | – | – | – | – | – | 6.8 (≈ 3.31 µg/mL) | 6.8 (≈ 3.31 µg/mL) | – | –
27 | O=C(O)[C@H](Cc1ccccc1)N1C(=O)/C(=C\c2ccc(-c3ccc(Cl)c(Cl)c3)o2)NC1=S | – | – | – | – | – | – | – | – | 6.8 (≈ 3.31 µg/mL) | 6.8 (≈ 3.31 µg/mL)
28 | O=C(O)C(Cc1ccccc1)N1C(=O)/C(=C\c2ccc(-c3ccccc3)o2)NC1=S (stereo not given) | 0 | 10 | 10 | 0 | 10 | 20 | – | – | – | –
29 | O=C(O)C(Cc1ccccc1)N1C(=O)/C(=C\c2ccc(-c3ccc(Cl)cc3)o2)NC1=S (stereo not given) | 10 | 20 | 90 | 0 | 70 | 100 | – | – | – | –
